This is a sample that favours compounds with a hit; in the whole collection about 1.7% have one here.
APJ agonist – agonists of human apelin receptor APJ, primary screen, CHO-K1 cells, PathHunter beta-arrestin, luminescence | P35414 | activation, % at 20 µM | AID 2520, 2010 | hit rate 0.11% among 330,000 | 0% DMSO wells, 100% apelin;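 active = activation more than six SD over the plate average, tested at 20 µM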;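 note: 0% = DMSO alone and 100% = apelin-13 at 10 nM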
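Assay system: CHO-K1 cells stably expressing ProLink-tagged human APJ and arrestin–beta-gal acceptor. Compound dosing: 20 µM single point, 1% DMSO. Times: 16-18 h seeding, 90 min dark compound exposure, 60 min detection. Detection: beta-gal luminescence. Evaluation: APJ–arrestin association signal. Controls: negative DMSO alone, positive Apelin-13 at 10 nM.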
APJ antagonist – antagonists of human apelin receptor APJ, primary screen, CHO-K1 cells, beta-arrestin complementation, luminescence | inhibition, % at 20 µM | AID 2521, 2010 | hit rate 0.32% among 330,000;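 active = inhibition above about 40% at 20 µM, limit read from the data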;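 note: cells challenged with 10 nM apelin-13 agonist together with compound; plate controls were apelin-13 plus DMSO wells for no effect and DMSO wells lacking apelin-13 for full effect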
PfG6PD inh – PfG6PD enzyme inhibitors, primary screen, biochemical, fluorescence intensity, uHTS; inhibition, % at 20 µM; glucose-6-phosphate dehydrogenase-6-phosphogluconolactonase (Plasmodium falciparum 3D7); PfGluPho enzyme, NADPH resazurin-diaphorase fluorescence; hit rate 0.78% among 350,000; AID 504690, 2011;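 active = inhibition reaching at least a set limit at 20 µM in the primary screen, cut at about 59% in these data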;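 note: 0% = DMSO wells with substrate and 100% = DMSO wells lacking glucose-6-phosphate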
Beta2AR agonist – beta2AR agonists driving receptor internalization, primary screen, cell-based, FAP fluorogen, flow cytometry; hit rate 0.43% among 340,000; Beta-2 adrenergic receptor (Homo sapiens), P07550; AID 504454, 2011; Am2.2-beta2AR cells; response, % (test concentration not listed);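 active = response above a set limit, near 3 SD of response in nonfluorescent compounds, cut at about 42% in these data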
CXCR6 block – CXCR6 receptor inhibitors, primary screen, cell-based, beta-arrestin, luminescence, CHO-K1 PathHunter, 1536-well | C-X-C chemokine receptor type 6 (Homo sapiens), O00574 | inhibition, % at 20 µM | hit rate 0.36% among 360,000; in the data active = inhibition above about 34%, passing the limit was not always enough;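 note: antagonist mode with CXCL16 agonist at 10 nM final; 0% = 10 nM CXCL16 with DMSO and 100% = unstimulated wells without agonist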
CCR6 antag – CCR6 receptor antagonists, primary screen, cell-based, CHO-K1, luminescence, beta-arrestin, uHTS. C-C chemokine receptor type 6 (Homo sapiens), P51684. CHO-K1 CCR6 PathHunter beta-arrestin, CCL20-stimulated. inhibition, % at 20 µM. hit rate 0.49% among 340,000. AID 493098, 2011;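 active = compounds whose inhibition of the agonist-driven luminescence signal at 20 µM reaches about 50%, limit read from the data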;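 note: cells stimulated with CCL20 at 14 nM final; plate controls were DMSO with CCL20 for no effect and DMSO without agonist for full effect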
Target sequence (P51684 whole entry, looked up): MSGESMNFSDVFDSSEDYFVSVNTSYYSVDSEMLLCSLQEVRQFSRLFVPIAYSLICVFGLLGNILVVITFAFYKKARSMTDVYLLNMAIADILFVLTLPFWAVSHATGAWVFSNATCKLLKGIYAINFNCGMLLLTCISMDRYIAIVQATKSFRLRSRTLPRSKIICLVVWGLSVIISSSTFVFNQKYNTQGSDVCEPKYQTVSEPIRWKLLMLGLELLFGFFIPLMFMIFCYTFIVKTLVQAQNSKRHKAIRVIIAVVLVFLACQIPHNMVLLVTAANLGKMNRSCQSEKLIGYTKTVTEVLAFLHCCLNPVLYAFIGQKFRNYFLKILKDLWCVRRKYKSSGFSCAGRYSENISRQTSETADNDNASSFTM
PfG6PD confirm – PfG6PD inhibitors, hit retest, confirmation, biochemical, fluorescence intensity, single concentration; shares compounds with PfG6PD inh; recombinant PfGluPho, NADPH-diaphorase-resazurin fluorescence; inhibition, % at 20 µM; hit rate 34% among 2,400; AID 504753, 2011;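 active = inhibition of at least 50% at 20 µM in any single replicate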;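 note: 0% = DMSO with substrate and 100% = DMSO lacking glucose-6-phosphate substrate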
Diaph ctr 10uM – diaphorase inhibitors and chemical oxidizers, confirmation, counter-screen for P. falciparum G6PD inhibitor project, biochemical, fluorescence intensity, 10 µM NADPH | hit rate 39% among 820 | diaphorase-coupled resazurin reduction, NADPH 10 uM | shares compounds with PfG6PD inh | inhibition, % at 20 µM | AID 504862, 2011;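 active = average inhibition reaching 50% or more with the compound at 20 µM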;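 note: resorufin red fluorescence formed as diaphorase reduces resazurin using NADPH; 0% = DMSO with enzyme and 100% = DMSO without enzyme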
Diaphorase 30uM – diaphorase inhibitors and chemical oxidizers, confirmation, counter-screen for P. falciparum G6PD inhibitor project, biochemical, fluorescence intensity, 30 µM NADPH | shares compounds with PfG6PD inh | Diaphorase/resazurin coupled assay, resorufin fluorescence | inhibition, % at 20 µM | hit rate 29% among 820;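 active = inhibition averaging 50% or more, tested at 20 µM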;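 note: 0% = DMSO with enzyme and 100% = DMSO wells lacking diaphorase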
An asterisk follows results filed as active; x = no result given.

SMILES	APJ agonist	APJ antagonist	PfG6PD inh	Beta2AR agonist	CXCR6 block	CCR6 antag	PfG6PD confirm	others
O=C(O)c1cc(O)c2c(c1)[C@H]([C@H]1c3cc(C(=O)O)cc(O)c3C(=O)c3c(O[C@@H]4O[C@H](CO)[C@@H](O)[C@H](O)[C@H]4O)cccc31)c1cccc(OC3O[C@H](CO)[C@@H](O)[C@H](O)[C@H]3O)c1C2=O (stereo partly specified)	11.6	10.8	71.3*	10.9	3.3	88.3*	5.6
COc1ccc(-c2csc(C(NC(C)=O)c3ccccc3)n2)cc1 (stereo unspecified)	x	x	x	x	1.0	x	x
CN(C)c1ccc(C=c2c3cc([N+](=O)[O-])ccc3n3c2cc(-c2ccccc2)[n+]3C)cc1	x	x	120.0*	23.6	49.0*	67.5*	92.7*	Diaph ctr 10uM=24.2;Diaphorase 30uM=24.2
Cc1noc(C(=O)Nc2sc3c(c2C#N)CCC3)c1Cl	-1.9	3.8	83.1*	2.5	6.5	23.9	52.2*	Diaph ctr 10uM=21.5;Diaphorase 30uM=15.3
CCc1ccc(S(=O)(=O)Nc2cc(SCC(=O)O)c(O)c3ccccc23)cc1	-0.8	-37.6	89.5*	13.1	-14.2	-3.4	81.0*	Diaph ctr 10uM=33.9;Diaphorase 30uM=21.2
CSc1ccc(CNCC(O)c2ccccc2)cc1 (stereo unspecified)	-3.9	4.3	13.3	-2.4	-0.1	-1.5	x
Cc1onc(-c2ccccc2)c1C(=O)N(Cc1ccco1)Cc1cccs1	x	x	83.4*	4.4	7.1	14.4	38.7
Cc1cccc(NC(=O)C2Cc3ccccc3CN2C(=O)OCc2ccccc2)c1C (stereo unspecified)	-2.7	3.4	-0.8	-2.9	-2.0	9.0	x
COc1ccc(C(=O)c2coc3c2C(=O)C(=O)c2ccccc2-3)cc1	-1.4	-11.5	111.2*	1.8	7.0	10.1	104.3*	Diaph ctr 10uM=97.2*;Diaphorase 30uM=91.6*
CC(=O)Nc1cccc(C(=O)/C=C/c2ccc(N(C)C)cc2)c1	2.2	-14.9	34.4	2.5	-9.3	5.2	x
Oc1c(CN2CCOCC2)cc(CN2CCOCC2)c(O)c1O	x	x	82.0*	-4.9	-6.1	-17.4	64.0*	Diaph ctr 10uM=51.8*;Diaphorase 30uM=54.6*
COc1ccc(S(=O)(=O)N(C)C[C@H]2Oc3ccc(NS(=O)(=O)c4ccc(F)cc4)cc3C(=O)N([C@H](C)CO)C[C@@H]2C)cc1	-1.4	11.9	-7.0	-5.5	-7.4	-2.7	x
CCOC(=O)c1c(CSc2ccccc2)n(C)c2cc(Br)c(OC)c(O)c12	3.0	5.8	6.9	-8.4	5.3	17.7	x
S=c1[nH]nc(-c2ccc3ccccc3n2)n1-c1ccc(Cl)cc1	0.5	24.6	36.0	-9.9	4.3	15.4	x
CCOC(=O)c1c(CSc2ccccc2)n(C)c2cc(Br)c(OCC(O)CNC(CO)(CO)CO)cc12 (stereo unspecified)	x	x	61.3*	7.8	2.9	7.4	10.8
C/C(Cn1nnc([N+](=O)[O-])n1)=N\NC(=O)c1ccc(Cl)c(Cl)c1	7.6	-83.2	83.1*	12.4	-6.8	-0.7	76.7*	Diaph ctr 10uM=44.6;Diaphorase 30uM=34.5
CN(C1CCCCC1)S(=O)(=O)c1ccc(=S)[nH]c1	-0.2	-13.2	61.3*	4.5	0.6	-10.9	17.3
Cc1ccccc1-n1c(-c2ccc3ccccc3n2)n[nH]c1=S	-0.7	-11.1	68.8*	3.6	7.4	0.6	56.4*	Diaph ctr 10uM=15.4;Diaphorase 30uM=17.4
COC(=O)C1CCN(S(=O)(=O)c2cc3c4c(c2)CCN4C(=O)CC3)CC1	8.3	-50.3	-9.9	9.2	-3.9	-0.1	x
CCn1ncc(CN2CCC(Oc3cc(C(=O)NC4CC4)ccc3OC)CC2)c1C	9.0	-10.9	-24.6	-6.1	0.8	5.4	x

Screening results as filed in PubChem.
